pIC50: −log10 of the molar value. The source made the active and inactive calls. The rule behind the calls is not given here.
Experiments:
MCF7 = assay: Cytotoxicity against human MCF7 cells after 24 hrs by MTT assay; assay type: functional, cell-based; conditions: for pIC50: Homo sapiens, MCF7, 24 h, read-out: IC50; for IC50: mcf7
Procedure, shortened: (§1)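 Cells seeded at 1 × 10⁴/well in DMEM with 10% FBS and held 24 h at 37 °C in CO₂. Compounds diluted in culture medium and incubated 24 h. Medium removed, MTT (5 mg/ml) added for 4 h, formazan dissolved in DMSO, absorbance read at 540 nm. Viability given as percent of untreated cells.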

MDA-MB-231 [1] = assay: Induction of apoptosis in human MDA-MB-231 cells assessed as reduction in membrane potential at 5 uM after 24 hrs by flow cytometry; assay type: functional, cell-based
Procedure, shortened: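 MDA-MB-231 cells treated 24 h at 5 µM, collected by trypsinization and washed with PBS. Cells loaded with JC-1 for 15 min at 37 °C, rinsed three times in phenol-red-free high-glucose DMEM and resuspended in prewarmed medium. Membrane potential taken as the red/green (590/530 nm) fluorescence ratio.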

MDA-MB-231 [2] = assay: Cell cycle arest in human MDA-MB-231 cells assessed as increase in p21 mRNA expression at 5 uM after 24 hrs by RT-PCR; assay type: functional, cell-based
Procedure, shortened: (§2)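 MDA-MB231 cells (1 × 10⁶) grown overnight in six-well plates, treated at 5 µM. Total RNA isolated with Trizol, 1 µg digested with DNase I, then reverse transcribed. Relative mRNA levels of cyclin A1, bax, bcl-2, p21 and p53 measured by real-time PCR against untreated control.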

HEK293 = assay: Cytotoxicity against HEK293 cells after 24 hrs by MTT assay; assay type: cell-based, Homo sapiens; conditions: for pIC50: Homo sapiens, HEK293, 24 h, read-out: IC50; for IC50: hek293; procedure, shortened: as §1
MDA-MB-231 [3] = assay: Cell cycle arrest in human MDA-MB-231 cells assessed as reduction in cyclin A1 mRNA expression at 5 uM after 24 hrs by RT-PCR; assay type: functional, cell-based; procedure, shortened: as §2
HeLa = assay: Cytotoxicity against human HeLa cells after 24 hrs by MTT assay; assay type: functional, cell-based; conditions: for IC50: hela; for pIC50: Homo sapiens, HeLa, 24 h, read-out: IC50; procedure, shortened: as §1
MDA-MB-231 [4] = assay: Induction of apoptosis in human MDA-MB-231 cells assessed as early apoptotic cells at 5 uM after 24 hrs annexin-V FITC and PI staining by flow cytometry; assay type: functional, cell-based
Procedure, shortened: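 MDA-MB231 cells (1 × 10⁶) grown overnight in six-well plates, then given 5 µM final compound or vehicle (0.001% DMSO) for 24 h. Floating and adherent cells harvested by trypsinization and washed with PBS. 1 × 10⁵ cells stained with Annexin V-FITC and propidium iodide and analysed by flow cytometry with 488 nm excitation; Annexin V-FITC read at 535 nm emission.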

MDA-MB-231 [5] = assay: Cell cycle arrest in human MDA-MB-231 cells assessed as reduction in bcl2 mRNA expression at 5 uM after 24 hrs by RT-PCR; assay type: functional, cell-based; procedure, shortened: as §2
MDA-MB-231 [6] = assay: Cytotoxicity against human MDA-MB-231 cells after 24 hrs by MTT assay; assay type: functional, cell-based; conditions: for pIC50: Homo sapiens, MDA-MB-231, 24 h, read-out: IC50; for IC50: mda-mb-231; procedure, shortened: as §1
MDA-MB-231 [7] = assay: Cell cycle arest in human MDA-MB-231 cells assessed as increase in sub G1 phase at 5 uM after 24 hrs annexin-V FITC and PI staining by flow cytometry; assay type: functional, cell-based
MDA-MB-231 [8] = assay: Cell cycle arrest in human MDA-MB-231 cells assessed as decrease in S phase at 5 uM after 24 hrs annexin-V FITC and PI staining by flow cytometry; assay type: functional, cell-based
MDA-MB-231 [9] = assay: Induction of apoptosis in human MDA-MB-231 cells assessed as increase in caspase level at 5 uM after 24 hrs; assay type: functional, cell-based
Procedure, shortened: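 MDA-MB231 cells kept serum-deprived for 4 h, then treated 24 h at 5 µM. Cells incubated with caspase substrate DEVD-rhodamine-110 in a homogeneous caspase assay. Fluorescence of released rhodamine-110 measured at […].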

MDA-MB-231 [10] = assay: Cell cycle arrest in human MDA-MB-231 cells assessed as increase in p53 mRNA expression at 5 uM after 24 hrs by RT-PCR; assay type: functional, cell-based; procedure, shortened: as §2
MDA-MB-231 [11] = assay: Cell cycle arrest in human MDA-MB-231 cells assessed as increase in bax mRNA expression at 5 uM after 24 hrs by RT-PCR; assay type: functional, cell-based; procedure, shortened: as §2

Compound | pIC50 (MCF7) | pIC50 (HEK293) | IC50 (HeLa) | pIC50 (MDA-MB-231 [6]) | pIC50 (HeLa) | IC50 (HEK293) | also measured
Cc1cc(O)c(C(=O)/C=C/c2ccccc2)c(-c2ccc(Cl)cc2)c1C(=O)/C=C/c1ccccc1 | 4.82 | 5.30 | Not Active | 5.36 | – | – | Activity (MDA-MB-231 [1]): Active; Activity (MDA-MB-231 [2]): Active; Activity (MDA-MB-231 [3]): Active; Activity (MDA-MB-231 [4]): Active; Activity (MDA-MB-231 [5]): Active; Activity (MDA-MB-231 [7]): Active; Activity (MDA-MB-231 [8]): Active; Activity (MDA-MB-231 [9]): Active; Activity (MDA-MB-231 [10]): Active
Cc1cc(O)c(C(=O)/C=C/c2ccc(Cl)cc2)c(-c2ccccc2)c1C(=O)/C=C/c1ccc(Cl)cc1 | 5.00 | 5.00 | – | 5.10 | 4.52 | – | –
Cc1cc(O)c(C(=O)/C=C/c2cccc(Cl)c2)c(-c2ccccc2)c1C(=O)/C=C/c1cccc(Cl)c1 | 4.70 | 4.82 | – | 5.33 | 4.66 | – | Activity (MDA-MB-231 [11]): Active; Activity (MDA-MB-231 [1]): Active; Activity (MDA-MB-231 [2]): Active; Activity (MDA-MB-231 [3]): Active; Activity (MDA-MB-231 [4]): Active; Activity (MDA-MB-231 [5]): Active; Activity (MDA-MB-231 [7]): Active; Activity (MDA-MB-231 [8]): Active; Activity (MDA-MB-231 [9]): Active; Activity (MDA-MB-231 [10]): Active
Cc1cc(O)c(C(=O)/C=C/c2ccc3ccccc3c2)c(-c2ccc(Cl)cc2)c1C(=O)/C=C/c1ccc2ccccc2c1 | – | – | Not Active | – | – | Not Active | IC50 (MCF7): Not Active; IC50 (MDA-MB-231 [6]): Not Active
Cc1cc(O)c(C(=O)/C=C/c2ccc(Cl)cc2)c(-c2ccc(Br)cc2)c1C(=O)/C=C/c1ccc(Cl)cc1 | 4.70 | 4.60 | – | 4.82 | 4.49 | – | –
Cc1cc(O)c(C(=O)/C=C/c2ccc(F)cc2)c(-c2ccc(OCc3ccccc3)cc2)c1C(=O)/C=C/c1ccc(F)cc1 | 4.55 | 4.52 | – | 4.82 | 4.60 | – | –
Cc1cc(O)c(C(=O)/C=C/c2ccccc2)c(-c2ccc(Br)cc2)c1C(=O)/C=C/c1ccccc1 | 5.00 | 4.52 | – | 5.10 | 4.52 | – | –
Cc1cc(O)c(C(=O)/C=C/c2ccccc2)c(-c2ccc(OCc3ccccc3)cc2)c1C(=O)/C=C/c1ccccc1 | – | – | Not Active | – | – | Not Active | IC50 (MCF7): Not Active; IC50 (MDA-MB-231 [6]): Not Active
Cc1cc(O)c(C(=O)/C=C/c2ccc3ccccc3c2)c(-c2ccccc2)c1C(=O)/C=C/c1ccc2ccccc2c1 | 4.50 | – | Not Active | 4.52 | – | Not Active | –
Cc1cc(O)c(C(=O)/C=C/c2ccc(Br)cc2)c(-c2ccc(Br)cc2)c1C(=O)/C=C/c1ccc(Br)cc1 | 4.82 | 4.52 | – | 4.74 | 4.52 | – | –
Cc1cc(O)c(C(=O)/C=C/c2ccc(F)cc2)c(-c2ccc(Br)cc2)c1C(=O)/C=C/c1ccc(F)cc1 | 4.70 | 4.70 | Not Active | 4.65 | – | – | –
Cc1cc(O)c(C(=O)/C=C/c2ccc(Br)cc2)c(-c2ccccc2)c1C(=O)/C=C/c1ccc(Br)cc1 | 5.00 | 5.00 | – | 5.00 | 4.47 | – | –
Cc1cc(O)c(C(=O)/C=C/c2ccc(F)cc2)c(-c2ccccc2)c1C(=O)/C=C/c1ccc(F)cc1 | 4.70 | – | – | 4.70 | 4.52 | Not Active | –
Cc1cc(O)c(C(=O)/C=C/c2ccc(OCc3ccccc3)cc2)c(-c2ccccc2)c1C(=O)/C=C/c1ccc(OCc2ccccc2)cc1 | 5.00 | 4.52 | – | 5.00 | 4.70 | – | –
Cc1cc(O)c(C(=O)/C=C/c2ccc(Cl)cc2)c(-c2ccc(OCc3ccccc3)cc2)c1C(=O)/C=C/c1ccc(Cl)cc1 | – | – | Not Active | 4.52 | – | Not Active | IC50 (MCF7): Not Active
COc1ccc(/C=C/C(=O)c2c(C)cc(O)c(C(=O)/C=C/c3ccc(OC)cc3)c2-c2ccc(OCc3ccccc3)cc2)cc1 | 4.52 | 4.55 | – | 4.92 | 4.55 | – | –
COc1ccc(/C=C/C(=O)c2c(C)cc(O)c(C(=O)/C=C/c3ccc(OC)cc3)c2-c2ccc(Br)cc2)cc1 | – | – | Not Active | – | – | Not Active | IC50 (MCF7): Not Active; IC50 (MDA-MB-231 [6]): Not Active
Cc1cc(O)c(C(=O)/C=C/c2ccc(Cl)cc2)c(-c2ccc(Cl)cc2)c1C(=O)/C=C/c1ccc(Cl)cc1 | 4.55 | – | Not Active | 4.52 | – | Not Active | –
Cc1cc(O)c(C(=O)/C=C/c2cccc3ccccc23)c(-c2ccc(Cl)cc2)c1C(=O)/C=C/c1cccc2ccccc12 | 4.52 | 4.52 | Not Active | 4.52 | – | – | –
COc1ccc(/C=C/C(=O)c2c(C)cc(O)c(C(=O)/C=C/c3ccc(OC)c(OC)c3)c2-c2ccccc2)cc1OC | – | – | Not Active | – | – | Not Active | IC50 (MCF7): Not Active; IC50 (MDA-MB-231 [6]): Not Active
Cc1cc(O)c(C(=O)/C=C/c2ccccc2Cl)c(-c2ccccc2)c1C(=O)/C=C/c1ccccc1Cl | – | – | Not Active | – | – | Not Active | IC50 (MCF7): Not Active; IC50 (MDA-MB-231 [6]): Not Active
Cc1cc(O)c(C(=O)/C=C/c2ccc(OCc3ccccc3)cc2)c(-c2ccc(Br)cc2)c1C(=O)/C=C/c1ccc(OCc2ccccc2)cc1 | 4.70 | 4.60 | Not Active | 4.70 | – | – | –
Cc1cc(O)c(C(=O)/C=C/c2ccccc2)c(-c2ccccc2)c1C(=O)/C=C/c1ccccc1 | 5.00 | – | Not Active | 5.07 | – | Not Active | –
Cc1cc(O)c(C(=O)/C=C/c2ccc(OCc3ccccc3)cc2)c(-c2ccc(OCc3ccccc3)cc2)c1C(=O)/C=C/c1ccc(OCc2ccccc2)cc1 | 4.59 | 4.52 | Not Active | 4.70 | – | – | –
Cc1cc(O)c(C(=O)/C=C/c2cccc3ccccc23)c(-c2ccccc2)c1C(=O)/C=C/c1cccc2ccccc12 | 4.52 | – | Not Active | – | – | Not Active | IC50 (MDA-MB-231 [6]): Not Active
CC/C(=C(\c1ccccc1)c1ccc(OCCN(C)C)cc1)c1ccccc1 [TAMOXIFEN] | 5.05 | 5.00 | – | 5.00 | 4.90 | – | –
Cc1cc(O)c(C(=O)/C=C/c2ccccc2Cl)c(-c2ccc(Cl)cc2)c1C(=O)/C=C/c1ccccc1Cl | 4.52 | 4.52 | Not Active | 4.54 | – | – | –
Cc1cc(O)c(C(=O)/C=C/c2ccc(Br)cc2)c(-c2ccc(OCc3ccccc3)cc2)c1C(=O)/C=C/c1ccc(Br)cc1 | 4.52 | 4.70 | Not Active | 4.52 | – | – | –
COc1ccc(/C=C/C(=O)c2c(C)cc(O)c(C(=O)/C=C/c3ccc(OC)c(OC)c3)c2-c2ccc(OCc3ccccc3)cc2)cc1OC | 4.52 | 4.52 | Not Active | 4.66 | – | – | –
COc1ccc(/C=C/C(=O)c2c(C)cc(O)c(C(=O)/C=C/c3ccc(OC)cc3)c2-c2ccccc2)cc1 | – | – | Not Active | – | – | Not Active | IC50 (MCF7): Not Active; IC50 (MDA-MB-231 [6]): Not Active
